Bridge positions count the residues as written; N and C are the ends. Square brackets hold non-standard residues; d marks the D form. Peptide text beside a SMILES is read from it. Ala(4-thiazolyl) = N[C@@H](Cc1cscn1)C(=O)O; Ala(2-furyl) = N[C@@H](Cc1ccco1)C(=O)O; 2Thi = N[C@@H](Cc1cccs1)C(=O)O; Orn = NCCC[C@H](N)C(=O)O; Dab = NCC[C@H](N)C(=O)O; Ac4c = NC1(C(=O)O)CCC1
Assays:
Oxytocin receptor = target: T1, Oxytocin receptor (Homo sapiens, UniProt P30559); test: Agonist activity at human OT receptor expressed in CHO-K1 cells by luciferase reporter gene assay; assay type: functional, cell-based
T1 sequence (P30559 whole entry): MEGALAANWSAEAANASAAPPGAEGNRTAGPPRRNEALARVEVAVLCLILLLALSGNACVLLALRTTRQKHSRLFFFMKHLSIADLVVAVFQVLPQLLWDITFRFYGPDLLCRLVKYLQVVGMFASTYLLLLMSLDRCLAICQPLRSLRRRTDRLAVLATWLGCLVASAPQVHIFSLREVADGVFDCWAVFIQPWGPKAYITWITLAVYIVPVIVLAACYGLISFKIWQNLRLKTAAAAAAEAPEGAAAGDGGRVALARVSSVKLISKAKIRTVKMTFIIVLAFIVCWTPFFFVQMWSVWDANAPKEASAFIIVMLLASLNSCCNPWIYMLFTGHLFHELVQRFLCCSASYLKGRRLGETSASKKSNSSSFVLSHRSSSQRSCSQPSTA

Vasopressin V2 receptor [1] = target: T2, Vasopressin V2 receptor (Homo sapiens, UniProt P30518); test: Agonist activity at recombinant human vasopressin V2 receptor expressed in HEK293 cells by luciferase reporter gene assay; assay type: functional, cell-based
Vasopressin V1b receptor = target: T3, Vasopressin V1b receptor (Homo sapiens, UniProt P47901); test: Agonist activity at recombinant human vasopressin V1b receptor expressed in Flp-In-293 cells by luciferase reporter gene assay; assay type: functional, cell-based; settings: read-out: EC50
T3 sequence (P47901 whole entry): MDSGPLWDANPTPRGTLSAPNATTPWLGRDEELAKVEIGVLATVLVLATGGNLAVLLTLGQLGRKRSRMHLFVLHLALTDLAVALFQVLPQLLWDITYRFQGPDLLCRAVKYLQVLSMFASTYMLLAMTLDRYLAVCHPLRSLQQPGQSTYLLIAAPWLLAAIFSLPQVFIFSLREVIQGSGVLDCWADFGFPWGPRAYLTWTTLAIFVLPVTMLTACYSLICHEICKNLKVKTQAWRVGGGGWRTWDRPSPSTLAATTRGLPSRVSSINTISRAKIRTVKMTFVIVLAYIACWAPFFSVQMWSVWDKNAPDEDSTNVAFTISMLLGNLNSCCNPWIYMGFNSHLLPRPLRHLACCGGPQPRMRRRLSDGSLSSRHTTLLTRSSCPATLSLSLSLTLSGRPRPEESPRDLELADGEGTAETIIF
In short: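 Reporter gene assays in HEK293 cells transiently cotransfected with V1a (human or rat) or human V2 receptor vector plus NFAT-luciferase (V1a) or CRE-luciferase (V2) reporter; V1b in Flp-In-293 stably expressing receptor, OT in CHO-K1 stably expressing receptor, both transiently transfected with NFAT-luciferase. Two days post-transfection, peptides added for 5 h at 37 °C, lysis with luciferin, luminescence read.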

Vasopressin V1a receptor [2] = target: Vasopressin V1a receptor (Homo sapiens, UniProt P37288); test: Agonist activity at recombinant human vasopressin V1a receptor expressed in HEK293 cells by luciferase reporter gene assay; assay type: functional, cell-based; settings: read-out: EC50
[3] = target: Vasopressin V1a/V2 (Homo sapiens) (UniProt P30518+P37288); test: Selectivity ratio of EC50 for human vasopressin V2 receptor to EC50 for human vasopressin V1a receptor
Homo sapiens [4] = organism: Homo sapiens; test: Selectivity ratio of EC50 for human vasopressin V1b receptor to EC50 for human vasopressin V1a receptor
Vasopressin V2 receptor [5] = target: T2, Vasopressin V2 receptor; test: Partial agonist activity at recombinant human vasopressin V2 receptor expressed in HEK293 cells by luciferase reporter gene assay; assay type: functional, cell-based
In short: (§1)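 Same luciferase reporter systems (OT in stable CHO-K1, V1b in stable Flp-In-293, each with transient NFAT-luciferase; V1a in HEK293 with NFAT-luciferase, V2 in HEK293 with CRE-luciferase). Peptides added for 5 h at 37 °C two days post-transfection, luminescence read. Partial agonism means efficacy <70%.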

Homo sapiens [6] = organism: Homo sapiens; test: Selectivity ratio of EC50 for human oxytocin receptor to EC50 for human vasopressin V1a receptor
[7] = target: T4, Oxytocin receptor (Homo sapiens) (UniProt P30559); test: Partial agonist activity at human OT receptor expressed in CHO-K1 cells by luciferase reporter gene assay; assay type: functional, cell-based; in short: as §1
T4 sequence (whole entry): T1 sequence (P30559 whole entry)

Vasopressin V1a receptor [8] = target: Vasopressin V1a receptor (Rattus norvegicus, UniProt P30560); test: Agonist activity at recombinant rat vasopressin V1a receptor expressed in HEK293 cells by luciferase reporter gene assay; assay type: functional, cell-based
Vasopressin V1a receptor (Rattus norvegicus, UniProt P30560), sequence (P30560 whole entry): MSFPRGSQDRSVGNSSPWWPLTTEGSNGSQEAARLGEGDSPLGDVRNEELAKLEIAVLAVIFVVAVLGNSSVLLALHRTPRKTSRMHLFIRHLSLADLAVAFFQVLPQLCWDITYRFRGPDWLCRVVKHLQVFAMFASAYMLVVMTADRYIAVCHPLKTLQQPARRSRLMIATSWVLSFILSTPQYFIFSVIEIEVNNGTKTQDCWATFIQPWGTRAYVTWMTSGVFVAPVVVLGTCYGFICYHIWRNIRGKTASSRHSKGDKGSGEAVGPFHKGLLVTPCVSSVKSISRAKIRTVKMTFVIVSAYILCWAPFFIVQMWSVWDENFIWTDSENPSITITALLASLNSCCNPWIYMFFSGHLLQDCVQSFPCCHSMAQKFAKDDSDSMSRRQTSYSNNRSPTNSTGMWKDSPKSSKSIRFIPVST

T2 sequence (P30518 whole entry): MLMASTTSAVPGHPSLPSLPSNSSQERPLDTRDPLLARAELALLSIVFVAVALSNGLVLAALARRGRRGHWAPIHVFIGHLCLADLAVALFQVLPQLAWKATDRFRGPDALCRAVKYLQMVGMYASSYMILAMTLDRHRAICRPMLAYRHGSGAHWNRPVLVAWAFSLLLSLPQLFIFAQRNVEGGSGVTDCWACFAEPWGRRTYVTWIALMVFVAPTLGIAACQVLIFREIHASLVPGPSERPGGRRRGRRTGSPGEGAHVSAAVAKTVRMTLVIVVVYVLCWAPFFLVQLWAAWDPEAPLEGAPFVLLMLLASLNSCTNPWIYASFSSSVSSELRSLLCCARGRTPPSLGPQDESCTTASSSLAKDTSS
Vasopressin V1a/V2 (Homo sapiens), sequence (P30518 whole entry, looked up): as the sequence (P30518 whole entry) above
Vasopressin V1a/V2 (Homo sapiens), sequence (P37288 whole entry, looked up): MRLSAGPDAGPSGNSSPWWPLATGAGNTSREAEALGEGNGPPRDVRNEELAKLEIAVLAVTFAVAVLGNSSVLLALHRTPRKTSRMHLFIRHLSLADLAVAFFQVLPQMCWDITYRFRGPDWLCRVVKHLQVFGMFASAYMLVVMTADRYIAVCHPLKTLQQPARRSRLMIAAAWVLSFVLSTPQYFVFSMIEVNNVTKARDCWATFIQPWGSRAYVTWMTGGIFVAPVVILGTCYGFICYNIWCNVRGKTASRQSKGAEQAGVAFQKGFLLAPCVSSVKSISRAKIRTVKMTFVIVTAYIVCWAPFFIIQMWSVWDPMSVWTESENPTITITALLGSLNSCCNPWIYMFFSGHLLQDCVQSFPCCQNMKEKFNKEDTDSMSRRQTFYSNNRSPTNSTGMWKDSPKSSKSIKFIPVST
Vasopressin V1a receptor (Homo sapiens, UniProt P37288), sequence (P37288 whole entry): as the sequence (P37288 whole entry, looked up) above

EC50 (Oxytocin receptor; cho-k1, read-out: EC50) [nM] | EC50 (Oxytocin receptor; read-out: pEC50 (converted)) [nM] | EC50 (Vasopressin V2 receptor [1]; read-out: EC50) [nM] | EC50 (Vasopressin V1b receptor) [nM] | EC50 (Vasopressin V1a receptor [2]) [nM] | Ratio EC50 [3] | Ratio EC50 (Homo sapiens [4]) | Efficacy (Vasopressin V2 receptor [5]) [%] | Ratio EC50 (Homo sapiens [6]) | EC50 (Oxytocin receptor; read-out: EC50) [nM] | Efficacy [7] [%] | EC50 (Vasopressin V2 receptor [1]; hek293, read-out: EC50) [nM] | EC50 (Vasopressin V2 receptor [1]; read-out: pEC50 (converted)) [nM] | SMILES | EC50 (Vasopressin V1a receptor [8]; read-out: EC50) [nM] | EC50 (Vasopressin V1a receptor [8]; read-out: pEC50 (converted)) [nM]
> 10000 | > 10000 | 2600 | 97 | 39 | 66 | 2.4 | < 70 | > 250 | – | – | – | – | CCNC(=O)CC[C@@H]1NC(=O)[C@H]([C@@H](C)CC)NC(=O)[C@H](Cc2ccccc2)NC(=O)[C@@H](N)CSSC[C@@H](C(=O)N2CCC[C@H]2C(=O)N[C@@H](CCCN)C(=O)NCC(N)=O)NC(=O)[C@H](CC(N)=O)NC1=O (H-CFIE(NHEt)NCP[Orn]G-NH2; disulfide 1-6) | – | –
– | – | 120 | 150 | 0.54 | 220 | 270 | – | 53 | 29 | < 70 | – | – | CC[C@H](C)[C@@H]1NC(=O)[C@H](Cc2cccs2)NC(=O)[C@@H](N)CSSC[C@@H](C(=O)N2CCC[C@H]2C(=O)N[C@@H](CCN)C(=O)NCC(N)=O)NC(=O)[C@H](CC(N)=O)NC(=O)[C@H](CCC(N)=O)NC1=O (H-C[2Thi]IQNCP[Dab]G-NH2; disulfide 1-6) | – | –
– | – | – | 460 | 14 | > 710 | 32 | – | 55 | 780 | < 70 | > 10000 | > 10000 | CC[C@H](C)[C@@H]1NC(=O)[C@H](Cc2ccco2)NC(=O)[C@@H](N)CSSC[C@@H](C(=O)N2CCC[C@H]2C(=O)N[C@@H](CCN)C(=O)NCC(N)=O)NC(=O)[C@H](CC(N)=O)NC(=O)[C@H](CC(N)=O)NC1=O (H-C[Ala(2-furyl)]INNCP[Dab]G-NH2; disulfide 1-6) | – | –
– | – | 2500 | 430 | 19 | 130 | 22 | < 70 | 63 | 1200 | < 70 | – | – | CC[C@H](C)[C@@H]1NC(=O)[C@H](Cc2cscn2)NC(=O)[C@@H](N)CSSC[C@@H](C(=O)N2CCC[C@H]2C(=O)N[C@@H](CCN)C(=O)NCC(N)=O)NC(=O)[C@H](CC(N)=O)NC(=O)[C@H](CCC(N)=O)NC1=O (H-C[Ala(4-thiazolyl)]IQNCP[Dab]G-NH2; disulfide 1-6) | – | –

The remaining lines, values behind:

SMILES | EC50 (Oxytocin receptor; cho-k1, read-out: EC50) [nM] | EC50 (Oxytocin receptor; read-out: pEC50 (converted)) [nM] | EC50 (Vasopressin V2 receptor [1]; read-out: EC50) [nM] | EC50 (Vasopressin V1b receptor) [nM] | EC50 (Vasopressin V1a receptor [2]) [nM] | Ratio EC50 [3] | Ratio EC50 (Homo sapiens [4]) | Efficacy (Vasopressin V2 receptor [5]) [%] | Ratio EC50 (Homo sapiens [6]) | EC50 (Oxytocin receptor; read-out: EC50) [nM] | Efficacy [7] [%] | EC50 (Vasopressin V2 receptor [1]; hek293, read-out: EC50) [nM] | EC50 (Vasopressin V2 receptor [1]; read-out: pEC50 (converted)) [nM] | EC50 (Vasopressin V1a receptor [8]; read-out: EC50) [nM] | EC50 (Vasopressin V1a receptor [8]; read-out: pEC50 (converted)) [nM]
CC[C@H](C)[C@@H]1NC(=O)C2(CCC2)NC(=O)[C@@H](N)CSSC[C@@H](C(=O)N2CCC[C@H]2C(=O)N[C@@H](CCN)C(=O)NCC(N)=O)NC(=O)[C@H](CC(N)=O)NC(=O)[C@H](CCC(N)=O)NC1=O (H-C[Ac4c]IQNCP[Dab]G-NH2; disulfide 1-6) | – | > 10000 | 380 | 64 | 0.94 | 400 | 68 | – | 190 | 180 | < 70 | – | – | – | –
CC[C@H](C)[C@@H]1NC(=O)[C@H](Cc2ccccc2)NC(=O)[C@@H](N)CSSC[C@@H](C(=O)N2CCC[C@H]2C(=O)N[C@@H](CCN)C(=O)NCC(N)=O)NC(=O)[C@H](CC(N)=O)NC(=O)[C@H](CCC(N)=O)NC1=O (H-CFIQNCP[Dab]G-NH2; disulfide 1-6) | – | – | 73 | 26 | – | 140 | 52 | – | 18 | 9.1 | < 70 | – | – | – | –
N=C(N)NCCC[C@H](NC(=O)[C@@H]1CCCN1C(=O)[C@@H]1CSSC[C@H](N)C(=O)N[C@@H](Cc2ccccc2)C(=O)N[C@@H](Cc2ccccc2)C(=O)N[C@@H](CCC(N)=O)C(=O)N[C@@H](CC(N)=O)C(=O)N1)C(=O)NCC(N)=O (H-CFFQNCPRG-NH2; disulfide 1-6) | – | – | 1.4 | 16 | 0.15 | – | – | – | – | – | – | – | – | 0.07 | 0.0794

— ChEMBL document CHEMBL1817572, “New, potent, selective, and short-acting peptidic V1a receptor agonists” (J Med Chem, 2011)
